The list is not random: actives were taken first. Their share in the collection is about 3.5%.
NF-kB neuron act – raises NF-kB expression in human neuronal cells; NF-kB reporter expression; hits give high values; fold change at 12.5 µM; actives 1.6% (n = 190,000); in the data active means fold change above about 3.3
Pf gametocyte – inhibitors of late stage P. falciparum gametocyte viability. actives 0.065% (n = 150,000). inhibition, % at 10.9 µM. AID 743093. P. falciparum stage V gametocytes, ATP luminescence, 24 h;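 active means inhibition above the mean plus 3 SD of compounds within the control limits, set per campaign, cut at about 38% in these data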;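 further: 0% = DMSO wells and 100% = medium only without gametocytes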
STAT1 activator – STAT1 signaling activation. actives 2.6% (n = 200,000). activation (% of control), % at 5.5 µM. NIH 3T3 STAT1-luciferase reporter, IFN-gamma, luminescence; 100% = IFN-gamma alone, no compound. AID 932;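 active means activation above the screen-wide mean activation plus 3 SD, cut at about 130% in these data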;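 further: raw ratio to IFN-gamma control signal so 100% means no change and 0% no light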
FLuc inh counter – inhibits firefly luciferase, flagging false hits in luciferase inhibition screens | inhibition, % at 10 µM | ATPLite firefly luciferase biochemical luminescence, 10 min | actives 1.5% (n = 200,000) | P08659;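 active means inhibition above about 50% when tested at 10 µM, limit read from the data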
FLuc act counter – firefly luciferase counter-screen for stimulation assays | 200,000 tested, under 10 active | ATPlite luciferase biochemical, luminescence, 10 min; 0 = ATP-free wells, 1 = DMSO control | P08659 | activation factor at 10 µM;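 active means luciferase activation factor, scaled between plate controls, of at least 2 with compound at 10 µM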
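Assay system: Luciferase/luciferin detection reagent, cell-free biochemical luciferase assay / Also added: ATP substrate / Schedule: 10 min at ambient temperature / Measured by: luminescence measurement of luciferase light output / Benchmarks: low control with PBS replacing ATP, high control enzyme plus ATP without compound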
APP 5'UTR act – activates APP 5'UTR luciferase reporter. AID 1276. activation, % at 2 µM. actives 1% (n = 190,000). SH-SY5Y APP 5'UTR luciferase reporter, luminescence; zero percent = DMSO vehicle wells;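 active means activation above a set limit, based on mean plus 3 SD of controls, cut at about 140% in these data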
* marks the source's active call; other numbers are inactive results; . = no result given.

SMILES	NF-kB neuron act	Pf gametocyte	STAT1 activator	FLuc inh counter	FLuc act counter	APP 5'UTR act
O=C(COC(=O)c1cccc(S(=O)(=O)N2CCCCC2)c1)NC1CCCc2ccccc21 (centres undefined)	0.97	-3.6	91.3	-9.5	1.1	5.6
N=c1cc(C2(O)CCCCC2)n2c(nc3ccccc32)s1	4.09*	-6.4	114.1	93.8*	0.1	184.9*
Cc1ccc(C)c(NC(=O)C2CCCN2/C=C/C(=O)C(F)(F)F)c1 (centres undefined)	1.02	26.4	108.5	-5.9	1.1	-10.7
Cc1ccc(S(=O)(=O)N(C)C)cc1NC(=O)Cn1c(CN2CCOCC2)nc2ccccc2c1=O	0.98	8.3	97.3	-6.4	1.1	-11.7
CCCCOC(=O)NC(NCC(O)c1ccccc1)(C(F)(F)F)C(F)(F)F (centres undefined)	1.15	.	101.4	-3.2	1	-3.9
CNC(=O)Nc1ccc(Cl)cc1	1.26	.	99.7	-3.4	1	-14.2
COc1ccc(CN2CC[C@H]3C=CC[C@@H](C(=O)Nc4ccc(Cl)c(C(F)(F)F)c4)[C@H]3C2=O)cc1OC	.	-23.1	.	.	.	.
COC(=O)c1ccc(COC(=O)c2ccc(SC)cc2OC)cc1	1.74	10.8	134.9*	-7.0	1.1	28.6
Cc1ccc(N/C=C/c2onc(C)c2[N+](=O)[O-])cc1	.	19.8	.	.	.	.
O=C(NCCN1C(=O)C2C3C=CC(C3)C2C1=O)Nc1ccc(Br)cc1 (centres undefined)	2.24	.	141.4*	12.1	0.9	.
O=C(N/N=C/c1cccc(F)c1)c1ccc(Cl)cc1	2.7	.	138.0*	57.6*	0.4	19.9
O=C(CSc1nnc(-c2ccco2)o1)c1ccc[nH]1	2.29	16.2	130.0*	7.6	0.9	73.2
COC(=O)c1c(NC(=O)C2CCCCC2C(=O)O)sc2c1CCCCC2 (centres undefined)	1.58	11.6	129.6*	-5.1	1.1	-2.2
CCOc1ccc(NC(=O)CC2C(=O)N(c3ccccc3)C(=O)N2CCc2cccs2)cc1 (centres undefined)	1.1	-1.1	89.3	-0.7	1	-6.2
Cc1c(C(=O)NCc2ccc3c(c2)OCO3)cccc1[N+](=O)[O-]	1.04	-26.9	98.1	-7.7	1.1	-22.2
Cc1cccc(Nc2nn3c(=O)c4ccccc4nc3s2)c1	1.89	.	131.7*	15.3	0.8	69.1
O=C(/C=C/c1ccnc2ccccc12)c1cccs1	1.02	6.9	102.8	96.3*	0	182.7*
CC(=O)Cc1nsc(NC(=O)c2cccc(F)c2)n1	1.77	.	142.3*	10.3	0.9	-0.9
C(=C\c1ccccc1)/C=N/N1CCN(c2ccccn2)CC1	2.1	6.5	132.0*	3.5	1	17.1
Cn1cc(Br)c(C(=O)NC2C3CC4CC(C3)CC2C4)n1 (centres undefined)	1.09	4.6	146.8*	2.7	1	14.4
O=C(N/N=C/c1ccc(Br)s1)c1ccco1	.	-7.9	.	.	.	.
O=C(O)c1ccc(N/N=C/c2ccc(-c3ccccc3Cl)o2)cc1	.	-5.0	.	.	.	.
O=C1NC(c2ccc(O)cc2)Nc2ccccc21 (centres undefined)	.	0.2	.	.	.	.
Cc1cc(C(=O)COC(=O)c2ccc(O)cc2)c(C)n1Cc1ccco1	4.44*	8.2	149.1*	24.1	0.8	164.3*
COC(=O)c1ccc(C)c(NS(=O)(=O)c2ccc(OC)cc2)c1	3.99*	10.6	103.1	-1.3	1	-93.8
SMILES	NF-kB neuron act	Pf gametocyte	STAT1 activator	FLuc inh counter	FLuc act counter	APP 5'UTR act
Cc1nn(-c2ccccc2)c(N2CCCC2)c1/C=N/Nc1ccc(S(N)(=O)=O)cc1[N+](=O)[O-]	0.52	-13.6	87.4	-2.3	1	-15.7
NC(=O)NCCC1=CCCCC1	1.03	.	98.2	-5.4	1.1	-16.9
O=C(Nc1cccc(-c2nnc(-c3ccccc3)o2)c1)C1CCCCC1	1.42	.	141.3*	4.1	1	20.2
O=C(Nc1ccc2c(c1)nc1n2CCSC1)c1ccco1	2.82	.	96.2	86.7*	0.1	110.2
Cc1nnc(NC(=O)c2cccc(F)c2)s1	1.45	.	106.9	0.6	1	-3.4
O=C(CSc1nc2ccccc2o1)Nc1nc(-c2ccccc2)cs1	0.5	-10.0	147.4*	1.7	1	74.5
CC(=O)c1ccc(NC(=O)Nc2ccc(Cl)cc2)cc1	3.62*	-2.2	133.2*	2.6	1	165.6*
COc1ccc(N=C2SC(C(=O)Nc3ccc4c(c3)OCO4)CC(=O)N2C)cc1 (centres undefined)	0.78	.	114.4	-1.8	1	-5.1
CCSc1nnc(Nc2ccc(C)cc2)s1	3.42*	.	142.6*	26.3	0.7	70.1
Cc1ccc(C(=O)Nc2nc(=O)n(C(=O)c3ccccc3Cl)s2)cc1	1.16	11.0	141.0*	18.2	0.8	24.6
